From ChEMBL document CHEMBL2311260, “Dual action spirobicycloimidazolidine-2,4-diones: antidiabetic agents and inhibitors of aldose reductase-an enzyme involved in diabetic complications” (Bioorg Med Chem Lett, 2013)

Columns and labels:
[1] = Inhibition of calf ALR1; design: species or system Bos taurus
Summary of the method: (§1)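 ALR1 (aldehyde reductase) partially purified from calf kidney. Values are IC50 ± SEM in µM, or percent inhibition at 0.6 mM. Valproic acid served as positive control to validate the assay.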

[2] = Inhibition of calf ALR2; design: species or system Bos taurus
Summary of the method: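 Partially purified ALR2 extracted from calf eye. D,L-glyceraldehyde was the substrate with NADPH as cofactor, and sulindac served as reference. IC50 values are given ± SEM from n = 3. Kinetics were also run with inhibitor at 20 µM, varying substrate or NADPH for Km and inhibition type.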

Rattus norvegicus [3] = species on record: Rattus norvegicus; test: Antidiabetic activity in albino rat diabetic model assessed as plasma glucose level measured after 7 hrs (reference value: 280 +/- 6.51 mg/dl); assay type: functional
Rattus norvegicus [4] = species on record: Rattus norvegicus; test: Antidiabetic activity in albino rat diabetic model assessed as plasma glucose level measured after 6 hrs (reference value: 285 +/- 8.66 mg/dl); assay type: functional
Rattus norvegicus [5] = species on record: Rattus norvegicus; test: Antidiabetic activity in albino rat diabetic model assessed as plasma glucose level measured after 5 hrs (reference value: 275 +/- 3.53 mg/dl); assay type: functional
Rattus norvegicus [6] = species on record: Rattus norvegicus; test: Antidiabetic activity in albino rat diabetic model assessed as plasma glucose level measured after 4 hrs (reference value: 291 +/- 6.40 mg/dl); assay type: functional
Rattus norvegicus [7] = species on record: Rattus norvegicus; test: Antidiabetic activity in albino rat diabetic model assessed as plasma glucose level measured after 3 hrs (reference value: 263 +/- 10.67 mg/dl); assay type: functional
Rattus norvegicus [8] = species on record: Rattus norvegicus; test: Antidiabetic activity in albino rat diabetic model assessed as plasma glucose level measured after 2 hrs (reference value: 251 +/- 2.91 mg/dl); assay type: functional
Rattus norvegicus [9] = species on record: Rattus norvegicus; test: Antidiabetic activity in albino rat diabetic model assessed as plasma glucose level measured after 1 hr (reference value: 274 +/- 4.73 mg/dl); assay type: functional
Bos taurus = species on record: Bos taurus; test: Inhibition of calf ALR1 at 0.6 mM; summary of the method: as §1

Molecule `O=C1NC2(CC3CCC2C3)C(=O)N1S(=O)(=O)c1ccc([N+](=O)[O-])cc1` (stereo unspecified) has an IC50 [1] of 44.8 µM, an IC50 [2] of 13.1 µM and an Activity (Rattus norvegicus [3]) of 542 mg/dL. It also gave an Activity (Rattus norvegicus [4]) of 502 mg/dL, an Activity (Rattus norvegicus [5]) of 349 mg/dL and an Activity (Rattus norvegicus [6]) of 421 mg/dL. The Activity (Rattus norvegicus [7]) was 482 mg/dL, the Activity (Rattus norvegicus [8]) was 429 mg/dL and the Activity (Rattus norvegicus [9]) was 399 mg/dL.

`O=C1NC2(CC3CCC2C3)C(=O)N1S(=O)(=O)c1ccc(Cl)cc1` (stereo unspecified) showed an IC50 [1] of 61.1 µM, an IC50 [2] of 5.59 µM and an Activity (Rattus norvegicus [3]) of 128 mg/dL. For the same molecule, the Activity (Rattus norvegicus [4]) was 143 mg/dL, the Activity (Rattus norvegicus [5]) was 215 mg/dL and the Activity (Rattus norvegicus [6]) was 280 mg/dL. The Activity (Rattus norvegicus [7]) was 283 mg/dL, the Activity (Rattus norvegicus [8]) was 287 mg/dL and the Activity (Rattus norvegicus [9]) was 392 mg/dL.

Work on `O=C1c2ccccc2C(=O)c2cc(S(=O)(=O)N3C(=O)NC4(CC5CCC4C5)C3=O)ccc21` (stereo unspecified) yielded an inhibition (Bos taurus) of 41.6%, an IC50 [2] of 4.5 µM and an Activity (Rattus norvegicus [3]) of 86 mg/dL. The Activity (Rattus norvegicus [4]) was 99 mg/dL, the Activity (Rattus norvegicus [5]) was 187 mg/dL and the Activity (Rattus norvegicus [6]) was 281 mg/dL. For the same molecule, the Activity (Rattus norvegicus [7]) was 338 mg/dL, the Activity (Rattus norvegicus [8]) was 399 mg/dL and the Activity (Rattus norvegicus [9]) was 460 mg/dL.

Molecule `COc1ccc(Cl)cc1C(=O)NCCc1ccc(S(=O)(=O)NC(=O)NC2CCCCC2)cc1` [GLYBURIDE] has an Activity (Rattus norvegicus [3]) of 150 mg/dL, an Activity (Rattus norvegicus [4]) of 170 mg/dL and an Activity (Rattus norvegicus [5]) of 220 mg/dL. For the same molecule, the Activity (Rattus norvegicus [6]) was 239 mg/dL, the Activity (Rattus norvegicus [7]) was 250 mg/dL and the Activity (Rattus norvegicus [8]) was 289 mg/dL. For the same molecule, the Activity (Rattus norvegicus [9]) was 350 mg/dL.

Molecule `O=C1NC2(CC3CCC2C3)C(=O)N1S(=O)(=O)c1ccc2ccccc2c1` (stereo unspecified) has an inhibition (Bos taurus) of 36.8%, an IC50 [2] of 3.8 µM and an Activity (Rattus norvegicus [3]) of 430 mg/dL. The Activity (Rattus norvegicus [4]) was 414 mg/dL, the Activity (Rattus norvegicus [5]) was 401 mg/dL and the Activity (Rattus norvegicus [6]) was 471 mg/dL. It also gave an Activity (Rattus norvegicus [7]) of 393 mg/dL, an Activity (Rattus norvegicus [8]) of 389 mg/dL and an Activity (Rattus norvegicus [9]) of 210 mg/dL.

`Cc1ccc(S(=O)(=O)N2C(=O)NC3(CC4CCC3C4)C2=O)cc1` (stereo unspecified) showed an IC50 [1] of 117 µM, an IC50 [2] of 1.8 µM and an Activity (Rattus norvegicus [3]) of 114 mg/dL. For the same molecule, the Activity (Rattus norvegicus [4]) was 128 mg/dL, the Activity (Rattus norvegicus [5]) was 163 mg/dL and the Activity (Rattus norvegicus [6]) was 225 mg/dL. It also gave an Activity (Rattus norvegicus [7]) of 305 mg/dL, an Activity (Rattus norvegicus [8]) of 421 mg/dL and an Activity (Rattus norvegicus [9]) of 506 mg/dL.

Molecule `CC1=C(CC(=O)O)c2cc(F)ccc2/C1=C\c1ccc([S+](C)[O-])cc1` (stereo unspecified) [SULINDAC] has an IC50 [2] of 0.293 µM.

For `COc1ccc(S(=O)(=O)N2C(=O)NC3(CC4CCC3C4)C2=O)cc1` (stereo unspecified), the IC50 [1] was 40.2 µM, the IC50 [2] was 4.4 µM and the Activity (Rattus norvegicus [3]) was 620 mg/dL. It also gave an Activity (Rattus norvegicus [4]) of 600 mg/dL, an Activity (Rattus norvegicus [5]) of 565 mg/dL and an Activity (Rattus norvegicus [6]) of 570 mg/dL. It also gave an Activity (Rattus norvegicus [7]) of 544 mg/dL, an Activity (Rattus norvegicus [8]) of 353 mg/dL and an Activity (Rattus norvegicus [9]) of 413 mg/dL.

In the case of `O=C1NC2(CC3CCC2C3)C(=O)N1S(=O)(=O)c1ccc(Br)cc1` (stereo unspecified), the inhibition (Bos taurus) is reported as 43.2%, the IC50 [2] is reported as 15.4 µM and the Activity (Rattus norvegicus [3]) is reported as 245 mg/dL. The Activity (Rattus norvegicus [4]) was 337 mg/dL, the Activity (Rattus norvegicus [5]) was 352 mg/dL and the Activity (Rattus norvegicus [6]) was 353 mg/dL. It also gave an Activity (Rattus norvegicus [7]) of 357 mg/dL, an Activity (Rattus norvegicus [8]) of 273 mg/dL and an Activity (Rattus norvegicus [9]) of 289 mg/dL.
